Assay [1] addresses T1, Sphingosine kinase 1 (Homo sapiens, UniProt Q9NYA1). Kind of assay: Inhibition of His-tagged full length human recombinant SPHK1 expressed in baculovirus infected fall armyworm Sf9 cell expression system using sphingosine as substrate by ADP-quest assay.
Assay [2] deals with T2, Sphingosine kinase 2 (Homo sapiens, UniProt Q9NRA0).
T2 sequence (Q9NRA0 whole entry): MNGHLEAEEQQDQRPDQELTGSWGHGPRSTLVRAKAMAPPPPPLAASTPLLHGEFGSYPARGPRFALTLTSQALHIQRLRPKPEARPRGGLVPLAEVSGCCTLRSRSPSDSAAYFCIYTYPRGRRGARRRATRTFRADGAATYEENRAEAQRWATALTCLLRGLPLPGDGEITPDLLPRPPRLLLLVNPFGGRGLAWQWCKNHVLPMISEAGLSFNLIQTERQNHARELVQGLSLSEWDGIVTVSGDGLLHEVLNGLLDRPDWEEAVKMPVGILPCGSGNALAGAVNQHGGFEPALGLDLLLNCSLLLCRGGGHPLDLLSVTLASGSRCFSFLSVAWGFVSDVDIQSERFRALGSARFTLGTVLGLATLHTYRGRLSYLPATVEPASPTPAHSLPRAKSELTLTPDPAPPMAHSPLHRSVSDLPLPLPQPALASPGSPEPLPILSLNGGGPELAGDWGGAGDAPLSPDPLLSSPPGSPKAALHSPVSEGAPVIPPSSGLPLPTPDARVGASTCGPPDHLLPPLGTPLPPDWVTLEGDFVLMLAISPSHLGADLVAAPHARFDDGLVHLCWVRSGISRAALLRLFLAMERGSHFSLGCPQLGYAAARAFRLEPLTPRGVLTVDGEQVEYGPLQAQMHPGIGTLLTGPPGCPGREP
Kind of assay: Inhibition of His-tagged full length human recombinant SPHK2 expressed in baculovirus infected fall armyworm Sf9 cell expression system using sphingosine as substrate by ADP-quest assay.

Assay [3] relates to Mus musculus. Kind of assay: Antiinflammatory activity in DSS- induced C57BL/6 mouse colon colitis model assessed as cellular infiltration of mononuclear macrophages/neutrophils at 50 mg/kg, ig after 24 hrs by hematoxylin/eosin staining based assay. The class given is functional, organism-based. The procedure, abridged:
(§1)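 Colitis induced in female C57BL/6 mice as 2.5% DSS in drinking water for 5 days, then 5 days of water. Dosing ip or 5-ASA ig until sacrifice at day 10. Colons fixed in 10% buffered formalin (pH 7.4) for at least 24 h. Sections scored for cellular infiltration, mucosal lesion and crypt damage to give a histologic score.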

Assay [4] has as its system Mus musculus. Description: Antiinflammatory activity in DSS- induced C57BL/6 mouse colitis model assessed as body weight at 50 mg/kg, ig after 10 days (reference value: 15.69 +/- 0.65 g). The class given is functional. The procedure, abridged:
(§2)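 Female C57BL/6 mice, 6–8 weeks, randomized into five groups. Colitis induced by 2.5% w/v DSS in drinking water for 5 days, then 5 days of normal water. Test agent given ip at 5 or 10 mg/kg, or 5-ASA ig at 50 mg/kg, until study end. Controls were water plus vehicle and DSS plus vehicle. Body weight recorded daily; colon length taken at sacrifice on day 10. Mean ± SD, n = 10.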

Assay [5] has as its system Mus musculus. Description: Antiinflammatory activity in DSS- induced C57BL/6 mouse colon colitis model assessed as inhibition of IL6 expression at 50 mg/kg, ig after 24 hrs by hematoxylin staining based assay. The class given is functional, organism-based. The procedure, abridged: (§3)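 Colons come from the same DSS model, fixed in 10% buffered formalin for at least 24 h. Paraffin sections were deparaffinized. Antigen was retrieved in 10 mM sodium citrate with 0.1% Tween 20 at 100 °C for 20 min. Primary antibody was applied in PBS with 5% BSA and 10% goat serum, then HRP polymer at room temperature for 30 min. Detection was DAB with hematoxylin counterstain. IL-6 and COX-2 positive labeling was counted automatically. Mean ± SD.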

In assay [6] the test system is Mus musculus. Description: Antiinflammatory activity in DSS- induced C57BL/6 mouse colitis model assessed as colon length at 50 mg/kg, ig after 10 days (reference value: 45.68 +/- 1.34 mm). It is filed as functional. The procedure, abridged: as §2
Assay [7] deals with Mus musculus. Description: Antiinflammatory activity in DSS- induced C57BL/6 mouse colon colitis model assessed as mucosal/submucosal lesion at 50 mg/kg, ig after 24 hrs by hematoxylin/eosin staining based assay. The class given is functional, organism-based. Summed up:
as §1

Assay [8] deals with Mus musculus. Kind of assay: Antiinflammatory activity in DSS- induced C57BL/6 mouse colon colitis model assessed as degeneration/necrosis of crypt cells at 50 mg/kg, ig after 24 hrs by hematoxylin/eosin staining based assay. It is filed as functional, organism-based. Summed up: as §1
Assay [9] relates to Mus musculus. Kind of assay: Antiinflammatory activity in DSS- induced C57BL/6 mouse colon colitis model assessed as inhibition of COX2 expression at 50 mg/kg, ig after 24 hrs by hematoxylin staining based assay. The class given is functional, organism-based. The procedure, abridged:
as §3

Assay [10] relates to Mus musculus. Kind of assay: Antiinflammatory activity in DSS- induced C57BL/6 mouse colitis model assessed as change in body weight at 50 mg/kg, ig after 7 days. The class given is functional, organism-based. Summed up:
as §2

The subject of assay [11] is Mus musculus. Description: Antiinflammatory activity in DSS- induced C57BL/6 mouse colitis model assessed as colon length at 5 mg/kg, ip after 10 days (reference value: 45.68 +/- 1.34 mm). The class given is functional. Summed up:
as §2

Assay [12] relates to Mus musculus. Kind of assay: Antiinflammatory activity in DSS- induced C57BL/6 mouse colitis model assessed as body weight at 10 mg/kg, ip after 10 days (reference value: 15.69 +/- 0.65 g). The class given is functional. The procedure, abridged:
as §2

The subject of assay [13] is Mus musculus. Kind of assay: Antiinflammatory activity in DSS- induced C57BL/6 mouse colitis model assessed as body weight at 5 mg/kg, ip after 10 days (reference value: 15.69 +/- 0.65 g). It is filed as functional. The procedure, abridged:
as §2

Assay [14] has as its system Mus musculus. Kind of assay: Antiinflammatory activity in DSS- induced C57BL/6 mouse colon colitis model assessed as cellular infiltration of mononuclear macrophages/neutrophils at 10 mg/kg, ip after 24 hrs by hematoxylin/eosin staining based assay. It is filed as functional, organism-based. Summed up:
as §1

For assay [15], the system named is Mus musculus. Kind of assay: Antiinflammatory activity in DSS- induced C57BL/6 mouse colon colitis model assessed as inhibition of COX2 expression at 5 to 10 mg/kg, ip after 24 hrs by hematoxylin staining based assay. The class given is functional, organism-based. Summed up: as §3
For assay [16], the system named is Mus musculus. Kind of assay: Antiinflammatory activity in DSS- induced C57BL/6 mouse colitis model assessed as colon length at 10 mg/kg, ip after 10 days (reference value: 45.68 +/- 1.34 mm). The class given is functional. Summed up: as §2
For assay [17], the system named is Mus musculus. Description: Antiinflammatory activity in DSS- induced C57BL/6 mouse colitis model assessed as change in body weight at 5 to 10 mg/kg, ip after 7 days. It is filed as functional, organism-based. Summed up: as §2
Assay [18] addresses T1, Sphingosine kinase 1. Description: Inhibition of GST-tagged full length human recombinant SPHK1 expressed in baculovirus using sphingosine as substrate preincubated for 10 mins measured after 1 hr by ADP-quest assay.
Assay [19] deals with T2, Sphingosine kinase 2. Description: Inhibition of GST-tagged full length human recombinant SPHK2 expressed in baculovirus using sphingosine as substrate preincubated for 10 mins measured after 1 hr by ADP-quest assay. Summed up: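 Human recombinant SphK1 or SphK2 with sphingosine substrate and ATP, tested in 384-well format. Enzyme was preincubated with compound for 10 min, then the reaction ran at 28 °C for 1 h. ADP Quest reagents A and B were added for 30 min at room temperature. Fluorescence was read at Ex 530/Em 590 nm. Values are mean of n = 3 in triplicate.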

Assay [20] deals with Mus musculus. Description: Antiinflammatory activity in DSS- induced C57BL/6 mouse colon colitis model assessed as degeneration/necrosis of crypt cells at 10 mg/kg, ip after 24 hrs by hematoxylin/eosin staining based assay. The class given is functional, organism-based. Summed up:
as §1

The test system of assay [21] is Mus musculus. Kind of assay: Antiinflammatory activity in DSS- induced C57BL/6 mouse colon colitis model assessed as mucosal/submucosal lesion at 10 mg/kg, ip after 24 hrs by hematoxylin/eosin staining based assay. The class given is functional, organism-based. Summed up: as §1
Assay [22] deals with Mus musculus. Kind of assay: Antiinflammatory activity in DSS- induced C57BL/6 mouse colon colitis model assessed as inhibition of IL6 expression at 5 to 10 mg/kg, ip after 24 hrs by hematoxylin staining based assay. The class given is functional, organism-based. Summed up: as §3

Active and inactive are the calls of the source. No cut-off for these calls is given here. Where only a bound is given, the exact number is not on record here.

T1 sequence (Q9NYA1 whole entry): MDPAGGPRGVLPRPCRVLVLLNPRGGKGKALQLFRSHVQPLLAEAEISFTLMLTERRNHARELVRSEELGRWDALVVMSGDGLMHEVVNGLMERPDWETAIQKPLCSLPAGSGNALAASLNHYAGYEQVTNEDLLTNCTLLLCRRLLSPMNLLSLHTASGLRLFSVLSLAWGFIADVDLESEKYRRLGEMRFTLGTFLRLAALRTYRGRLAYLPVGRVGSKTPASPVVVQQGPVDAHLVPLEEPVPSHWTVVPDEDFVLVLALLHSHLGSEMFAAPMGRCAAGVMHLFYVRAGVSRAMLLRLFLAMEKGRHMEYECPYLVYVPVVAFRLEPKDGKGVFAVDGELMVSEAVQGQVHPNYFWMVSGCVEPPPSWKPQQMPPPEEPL

Take `O=C(NCc1ccc(O)c(O)c1)C12CC3CC(C1)CC(c1ccc(Cl)cc1)(C3)C2`: the results for the Ki at Sphingosine kinase 1 [1] and at Sphingosine kinase 2 [2] were 3.2 µM and 4.2 µM, respectively.

For the compound `Nc1ccc(O)c(C(=O)O)c1` [MESALAMINE], the outcome in the assay with Mus musculus [3], in the assay with Mus musculus [7] and in the assay on Mus musculus [8] was Active. Besides, the Activity is recorded as 18.32 g in the assay with Mus musculus [4] and 53.4 mm in the assay on Mus musculus [6]. Besides, the inhibition entry with Mus musculus [5] and with Mus musculus [9] was “Active” in each case. Further, the outcome in the assay with Mus musculus [10] was inactive.

Turning to `COc1cccc(COc2ccc(/C=N/NC(=O)c3cc(O)c(O)c(O)c3)cc2)c1`, the Activity with Mus musculus [11] is 53.04 mm; in the assay on Mus musculus [12], 17.5 g; in the assay on Mus musculus [13], 17.1 g; with Mus musculus [16] it was 51.41 mm. Besides, the outcome in the assay on Mus musculus [14], in the assay with Mus musculus [20] and in the assay on Mus musculus [21] was Active. Moreover, the inhibition entry with Mus musculus [15] and in the assay on Mus musculus [22] was “Active” throughout. In the assay with Mus musculus [17], the result was inactive. The IC50 (commonly the point on the concentration scale where inhibition reaches its midpoint) came out at 4.36 µM at Sphingosine kinase 1 [18] and 2.17 µM on Sphingosine kinase 2 [19].

On to `O=C(N/N=C/c1ccc(OCc2ccc3ccccc3c2)cc1)c1cc(O)c(O)c(O)c1`, for which the values for the IC50 at Sphingosine kinase 1 [18] and on Sphingosine kinase 2 [19] were 20.6 µM and 30.2 µM, respectively.

On to `COc1cccc(COc2ccc(/C=N/NC(=O)c3cc(O)cc(O)c3)cc2)c1`, for which the 50% inhibitory concentration (IC50) at Sphingosine kinase 1 [18] and at Sphingosine kinase 2 [19] was > 100 µM throughout.

Consider `COc1cccc(COc2cccc(/C=N/NC(=O)c3cccc(O)c3)c2)c1`, for which the IC50 at Sphingosine kinase 1 [18] and on Sphingosine kinase 2 [19] was > 100 µM each time.

Values taken from ChEMBL document CHEMBL3813598, “Development of hydroxy-based sphingosine kinase inhibitors and anti-inflammation in dextran sodium sulfate induced colitis in mice” (Bioorg Med Chem, 2016).
